Compound activity as filed in PubChem.
In the library only some 4.3% were active in any assay of this set; here they are far more common.
FLuc inhib CS: inhibits firefly luciferase, flagging false hits in luciferase inhibition screens. P08659. ATPLite firefly luciferase biochemical luminescence, 10 min. inhibition, % at 10 µM. 200,000 tested, 1.5% active. AID 1006;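 active means inhibition above about 50% when tested at 10 µM, limit read from the data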
Target sequence (P08659 whole entry, looked up): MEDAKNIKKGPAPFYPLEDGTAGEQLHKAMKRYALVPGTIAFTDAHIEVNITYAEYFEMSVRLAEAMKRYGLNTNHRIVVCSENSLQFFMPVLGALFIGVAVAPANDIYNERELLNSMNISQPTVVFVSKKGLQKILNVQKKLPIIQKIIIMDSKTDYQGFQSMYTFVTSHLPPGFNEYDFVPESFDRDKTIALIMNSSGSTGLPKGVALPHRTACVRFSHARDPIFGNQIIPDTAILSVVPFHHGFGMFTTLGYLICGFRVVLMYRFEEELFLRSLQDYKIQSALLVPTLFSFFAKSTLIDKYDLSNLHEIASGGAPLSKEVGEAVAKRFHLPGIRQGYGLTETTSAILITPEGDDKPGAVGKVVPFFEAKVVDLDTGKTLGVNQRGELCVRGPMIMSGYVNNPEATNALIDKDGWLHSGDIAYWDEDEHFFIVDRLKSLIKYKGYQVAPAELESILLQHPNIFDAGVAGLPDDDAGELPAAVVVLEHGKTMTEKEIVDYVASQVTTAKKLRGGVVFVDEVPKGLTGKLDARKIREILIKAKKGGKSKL
NF-kB neuron act: NF-kB expression increase, human neuronal cells; NF-kB reporter expression; stronger effect = higher value; fold change at 12.5 µM; 190,000 tested, 1.6% active; in the data active means fold change above about 3.3
APP 5'UTR act: APP 5'UTR luciferase reporter activation; SH-SY5Y APP 5'UTR luciferase reporter, luminescence; zero percent = DMSO vehicle wells; activation, % at 2 µM; 190,000 tested, 1% active;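 active means activation above a set limit, based on mean plus 3 SD of controls, cut at about 140% in these data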
STAT1 activator: activators of IFN-gamma induced STAT1 signaling | 200,000 tested, 2.6% active | NIH 3T3 STAT1-luciferase reporter, luminescence; 100% = IFN-gamma alone, no compound | AID 932 | activation (% of control), % at 5.5 µM;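 active means activation above the screen-wide mean activation plus 3 SD, cut at about 130% in these data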
sdo1 growth: sdo1-depleted yeast growth rescue; S. cerevisiae sdo1-depleted JHY4D growth rescue, OD600 30 h; stronger effect = higher value; pdr5 snq2 efflux-pump mutant strain; z-score at 10 µM; 140,000 tested, 0.21% active;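 active means z-score above 3 at both the 24 hr and the 30 hr optical density reads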
FLuc act counter: affects firefly luciferase, flagging false hits in luciferase stimulation screens. P08659. activation factor at 10 µM. ATPlite luciferase biochemical, luminescence, 10 min; 0 = ATP-free wells, 1 = DMSO control. 200,000 tested, under 10 active;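 active means luciferase activation factor, scaled between plate controls, of at least 2 with compound at 10 µM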
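assay system = Luciferase/luciferin detection reagent, cell-free biochemical luciferase assay | also added = ATP substrate | times = 10 min post-reagent at room temperature | measured by = luminescence from luciferase reaction | measure = luciferase activation, seen as luminescence increase over controls | benchmarks = low control with PBS replacing ATP, high control enzyme plus ATP without compound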
A number is an active result; . = inactive; / = not tested or not shown.

SMILES | FLuc inhib CS | NF-kB neuron act | APP 5'UTR act | STAT1 activator | sdo1 growth | FLuc act counter
CC(C)Oc1ccccc1C1CC(=O)Nc2cc3c(cc21)OCCO3 (configuration not stated) | . | 3.9 | . | . | . | .
Cc1cc(NC(=O)CN2CCCCC2C)no1 (configuration not stated) | . | . | . | . | . | .
CCOc1cc2[nH]c(=O)n(CCCN3CCN(c4ccc(OC)cc4)CC3)c(=O)c2cc1OCC | . | . | . | . | / | .
CCCCCCCc1ccc(-c2ccc(O)cc2)nc1 | . | . | . | . | / | .
COc1ccc(/C=N/NC(=O)CNC(=O)COc2ccccc2)cc1 | . | . | . | . | . | .
CN1CCN(c2nc(-c3cc4ccccc4o3)cs2)CC1 | . | . | . | 129.0 | . | .
COc1ccc(Nc2nc3ccccc3c(=O)s2)c(OC)c1 | . | . | . | . | . | .
Cc1nc2cc(C(=O)O)ccc2s1 | . | . | . | 143 | . | .
CCN=C(N/N=C/c1ccc([N+](=O)[O-])cc1)SC | . | . | . | . | . | .
CC(C)C[C@H](NC(=O)OC(C)(C)C)c1n[nH]c(=S)n1N | . | . | . | . | . | .
O=C(CCC(=O)N(CC(=O)NC1CCCCC1)CC1CCCO1)Nc1nccs1 (configuration not stated) | . | . | . | . | / | .
Cc1ccc(C(=O)c2cc3ccccc3o2)cc1[N+](=O)[O-] | . | . | . | 139 | / | .
COc1ccc(C2C(=O)c3ccccc3C2=O)cc1 | 90.0 | . | . | . | . | .
COc1ccc(C(=O)NC(=S)Nc2cccc(Cl)c2N2CCOCC2)cc1[N+](=O)[O-] | . | . | . | . | . | .
COc1ccc(C(=O)/C=C/c2cccs2)c(OC(=O)c2cccc([N+](=O)[O-])c2)c1 | . | 6 | . | . | . | .
CCN(CC)c1ccc(NC(=S)NC(=O)c2cccs2)cc1 | . | . | . | 134.5 | / | .
CCc1ccc(NC(=O)c2cnn(-c3ccccc3)c2C2CCNCC2)cc1 | . | . | . | . | / | .
O=S(=O)(c1ccccc1)c1cnc(-c2ccccc2)nc1N1CCCCC1 | . | . | . | 145 | / | .
Cc1cnc(NC(=O)CSc2ccc(Cl)cc2)s1 | . | . | . | . | . | .
NC(=O)c1cc2ccc(O)cc2oc1=Nc1ccccc1 | . | . | . | 130.5 | . | .
Cn1/c(=N/N=C/c2ccc([N+](=O)[O-])cc2)sc2ccccc21 | . | . | . | 132 | . | .
CCS(=O)(=O)CCSc1nc2ccccc2o1 | . | . | . | . | . | .
Clc1cccc(/C=N/Nc2nnc(Cl)c3ccccc23)c1 | . | . | . | . | . | .
Cc1nc2ccc(-c3nc4ccccc4[nH]3)cc2[nH]1 | 77 | 3.5 | 155 | . | / | .
Cc1ccsc1/C=N\NC(=O)c1ccc2c(c1)OCO2 | 77 | 4.3 | . | . | . | .
SMILES | FLuc inhib CS | NF-kB neuron act | APP 5'UTR act | STAT1 activator | sdo1 growth | FLuc act counter
Cc1ccc2c(c1)C(N1CCCC1=O)CC(c1ccco1)N2 (configuration not stated) | 94.7 | 3.72 | . | . | . | .
Cc1nc2ccc(NC(=O)Cc3ccccc3F)cc2s1 | 54 | 6.8 | . | 141 | / | .
Nc1c(C(=O)c2ccc(Cl)cc2)sc2nc3c(cc12)CCC3 | . | . | 135 | . | . | .
Cn1c(N)c(S(=O)(=O)N2CCN(Cc3ccccc3)CC2)c(=O)n(C)c1=O | . | . | . | . | / | .
O=C(Nc1ccc2c(c1)C(=O)N(CC1CCCO1)C2=O)c1cccc(Br)c1 (configuration not stated) | . | . | . | . | . | .
COc1ccc(C(=O)Nc2nc(C)c(C(=O)N(C)C)s2)cc1OC | . | . | . | . | . | .
Cc1ccc(-c2nnc(-c3ccncc3)n2-c2ccc(C)cc2)cc1 | . | . | . | . | . | .
O=C(Nc1ccncc1)c1cccs1 | . | . | . | . | . | .
